Screening results from PubChem.
TDP2 absorb = human TDP2 enzyme inhibitors, primary screen, biochemical, epi absorbance, recombinant enzyme | Tyrosyl-DNA phosphodiesterase 2 (Homo sapiens), O95551 | T5PNP hydrolysis, p-nitrophenol absorbance 415 nm | inhibition, % at 12.8 µM | hit rate 0.34% among 370,000 | AID 720702, 2013;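 active = inhibition above the mean of all tested compounds plus 3 SD, set per campaign, cut at about 25% in these data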
Target sequence (O95551 whole entry, looked up): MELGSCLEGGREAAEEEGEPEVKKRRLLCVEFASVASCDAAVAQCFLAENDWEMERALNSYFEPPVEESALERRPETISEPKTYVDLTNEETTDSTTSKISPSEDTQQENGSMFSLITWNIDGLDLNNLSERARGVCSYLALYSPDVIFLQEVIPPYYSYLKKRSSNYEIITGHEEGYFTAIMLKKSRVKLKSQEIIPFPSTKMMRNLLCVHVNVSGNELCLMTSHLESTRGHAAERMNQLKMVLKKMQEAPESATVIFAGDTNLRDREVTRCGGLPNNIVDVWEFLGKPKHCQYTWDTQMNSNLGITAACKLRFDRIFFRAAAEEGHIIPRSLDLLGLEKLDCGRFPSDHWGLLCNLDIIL
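Incubation: 2 h at 37 °C; Test system: recombinant human TDP2; Quantity: enzyme 120 nM; Read-out basis: percent inhibition; Medium: 50 mM Tris-HCl pH 7.5 with Mg2+, KCl, DTT, BSA; Repeats: single replicate; Compound: 12.8 µM single point, 1% DMSO; Signal: epi absorbance; Reagent: 5 mM T5PNP chromogenic substrate; Benchmarks: no-enzyme high, DMSO-plus-enzyme low.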
UHRF1 MBD2 ctr = UHRF1 methylated DNA binding inhibitors, primary screen, counter-screen for MBD2 inhibitor project, biochemical, TR-FRET, human UHRF1, single concentration; inhibition, % at 4.4 µM; hit rate 0.75% among 370,000; AID 687016, 2013; UHRF1 binding to methylated oligo; in the data active = inhibition above about 21%;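 note: UHRF1 SRA domain binding a hemimethylated CpG hairpin DNA probe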
LEDGF integ inh = blockers of LEDGF/p75-dependent integrase strand transfer – biochemical, TR-FRET, high throughput, primary screen; HIV-1 integrase (with human LEDGF/p75); TR-FRET IN-LEDGF/p75 DNA integration, Eu/Cy5; hit rate 0.64% among 370,000; AID 743269, 2014; inhibition, % at 3.7 µM;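 active = inhibition above the screen-wide mean plus 3 SD, cut at about 13% in these data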;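 note: signal is the Cy5 over europium emission ratio at 671 and 618 nm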
MBD2 inh = inhibitors of MBD2 binding to methylated DNA, primary screen, biochemical, TR-FRET, DNA-binding domain, human. inhibition, % at 4.4 µM. hit rate 0.31% among 370,000. MBD2 binding to methylated oligonucleotide. Methyl-CpG-binding domain protein 2 (Homo sapiens), Q9UBB5; in the data active = inhibition above about 13%
A number is an active result; n = inactive. Most compounds without a hit are left out; they make up all but 1.6% or so of the library.

SMILES	TDP2 absorb	UHRF1 MBD2 ctr	LEDGF integ inh	MBD2 inh
COc1ccc(CCNCC2C(Oc3ccc(Cl)cc3)C(=O)N2c2ccccc2C)cc1OC (configuration not stated)	n	23.4	n	n
COc1ccc(C(=O)/C(=C/N(C)C)S(=O)(=O)c2ccccc2)cc1	n	54.7	n	n
COC(=O)c1ccc(S(=O)(=O)N2CCC(NC(=O)CCC3CCCC3)CC2)cc1	n	n	n	n
O=C(NCCSc1c[nH]c2ccccc12)C1CC1	n	45.3	n	n
CN(CCc1ccccc1)C(=O)c1ccc(NC(=O)Cc2ccc(NC(=O)C3CCCN(C(=O)CCc4ccccc4)C3)cc2)cc1 (configuration not stated)	n	37	n	n
O=C(Cc1ccccc1)NC1CCCc2c1cnn2-c1ccc(F)cc1F (configuration not stated)	n	n	n	n
CN1CCN(C2CN(Cc3cn(Cc4ccc(C(F)(F)F)cc4)nn3)S(=O)(=O)C2)CC1 (configuration not stated)	n	24.8	n	n
CCN(CC(=O)NCc1cccs1)C(=O)c1ccc(Cl)c(Cl)c1	n	35	n	n
O=C1CC(c2ccccc2)CC(O)=C1C=NC1CCCC1 (configuration not stated)	n	48.1	n	n
CCc1c(C)[nH]c2ccc(OC)cc2c1=S	n	n	n	n
CCOc1ccc2nc(N3C(=O)C(O)=C(C(=O)c4ccco4)C3c3ccco3)sc2c1 (configuration not stated)	n	n	17.9	n
CNc1ccccc1	n	n	n	n
O=C(Nc1ccc(F)cc1)OCc1cn(Cc2cccc(C(F)(F)F)c2)nn1	n	n	n	n
c1ccc2cc3[nH]c(CNc4nc(N5CCOCC5)nc5c4ncn5-c4ccsc4)nc3cc2c1	n	n	n	n
CC1CCN(C(=S)NC(=O)c2ccccc2)CC1	n	38	n	n
O=C(CSc1nnc(-c2ccccn2)n1Cc1ccco1)Nc1ccc(Oc2ccccc2)cc1	n	n	n	n
Cc1ccc(S(=O)(=O)NCCNC(=O)C2CCCNC2=O)cc1 (configuration not stated)	n	20.9	n	n
O=C(O)c1cc(N2N=C(C(F)(F)F)/C(=C/C=C/c3ccco3)C2=O)ccc1Cl	n	97	82	108
CCCCC(=O)Nc1ccc(C(=O)NCC2COc3ccccc3O2)cc1 (configuration not stated)	n	n	n	n
O=C(N[C@H]1CC[C@@H]2SC[C@@H](C(=O)O)N2C1=O)OCC1c2ccccc2-c2ccccc21	n	n	n	n
CNC(=O)COC(=O)c1cc(-c2ccco2)nc2ccccc12	n	n	16.1	n
CCOc1ccc(CC(=O)N2N=C(C)CC2(O)C(F)(F)F)cc1 (configuration not stated)	n	28.9	n	n
Cc1cc(NC(=O)Cn2ccc([N+](=O)[O-])n2)no1	n	23	n	n
CN(C(=O)c1cccc(C#N)c1)c1nnc(-c2ccccn2)s1	n	22	n	n
CCc1cccc(OCC(=O)Nc2ccc(S(=O)(=O)Nc3ccccn3)cc2)c1	n	79	n	n
SMILES	TDP2 absorb	UHRF1 MBD2 ctr	LEDGF integ inh	MBD2 inh
Cc1ccc(NCc2nnc(SCC(=O)Nc3cc(C)on3)n2C)cc1	n	n	n	n
COc1ccc(NC(=S)Nc2ncccc2C)c(OC)c1	n	25	n	n
CCOc1cc(/C=C2\C(=O)N(CCc3ccc(OC)c(OC)c3)C(C)=C2C(=O)OC)ccc1O	n	n	n	n
Cc1ccc(NC(=O)N/C=C/c2ccco2)cc1	n	n	14	n
COc1cc(OC)c(C(=O)O/N=C(\N)c2ccc(C)cc2)cc1OC	n	n	n	n
O=C(O)c1ccc(N=Nc2c(O)[nH]c3ccc(Br)cc23)cc1	n	n	n	n
Cc1ccc(C)c(S(=O)(=O)N2CCCOC2CNC(=O)C(=O)NCc2ccco2)c1 (configuration not stated)	n	n	n	n
c1ccc(Cn2ccc3ccc(-c4ccc5ccn(Cc6cccc(-c7cccs7)c6)c5c4)cc32)cc1	n	n	n	n
